Active and inactive are the calls of the source. The rule behind the calls is not given here.
Columns and labels:
Cannabinoid receptor 2 [1] = biological target: T1, Cannabinoid receptor 2 (Homo sapiens, UniProt P34972); experiment: Displacement of [3H]CP-55940 from human recombinant CB2 receptor expressed in CHO cells; type: cell-based
Cannabinoid receptor 1 [2] = biological target: T2, Cannabinoid receptor 1 (Homo sapiens, UniProt P21554); experiment: Displacement of [3H]CP-55940 from human recombinant CB1 receptor expressed in CHO cells; type: cell-based
T2 sequence (P21554 whole entry): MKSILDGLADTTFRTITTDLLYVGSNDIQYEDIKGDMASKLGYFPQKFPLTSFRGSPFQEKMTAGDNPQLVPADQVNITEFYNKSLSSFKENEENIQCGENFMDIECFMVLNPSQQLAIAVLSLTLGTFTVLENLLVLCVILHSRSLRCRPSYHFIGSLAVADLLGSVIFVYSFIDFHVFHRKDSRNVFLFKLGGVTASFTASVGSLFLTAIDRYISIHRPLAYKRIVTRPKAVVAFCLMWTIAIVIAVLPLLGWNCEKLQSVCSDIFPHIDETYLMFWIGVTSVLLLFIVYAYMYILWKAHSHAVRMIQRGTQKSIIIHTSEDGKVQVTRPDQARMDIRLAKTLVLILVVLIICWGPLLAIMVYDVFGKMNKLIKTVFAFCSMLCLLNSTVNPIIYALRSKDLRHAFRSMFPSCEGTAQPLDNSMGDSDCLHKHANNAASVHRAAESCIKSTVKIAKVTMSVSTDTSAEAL

Cannabinoid receptor 1 [3] = biological target: T2, Cannabinoid receptor 1; experiment: Agonist activity at human recombinant CB1 receptor expressed in CHO cells assessed as effect on CP-55940 induced PLA2 activation by [3H]arachidonic acid release assay; type: functional, cell-based; settings: for Kb: read-out: pA2 (converted)
Rattus norvegicus = experiment: Neuroprotective activity in Lewis rat assessed as reduction of experimental autoallergic encephalomyelitis-induced motor deficits at 20 mg/kg, po qd for 11 days; type: functional, organism-based; design: dose 20 mg/kg
Outline: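 Male Lewis rats, 175–225 g, inoculated day 0 by subcutaneous hind-paw injection, under isoflurane, of a saline emulsion of complete Freund adjuvant, M. tuberculosis H37RA and guinea pig myelin basic protein. Oral dosing once daily from day one. Motor dysfunction scored daily on a 0–10 scale, with body weights; paralysis intensity analysed as AUC and average score.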

Cannabinoid receptor 2 [4] = biological target: T1, Cannabinoid receptor 2; experiment: Inverse agonist activity at human recombinant CB2 receptor expressed in CHOK1 cells assessed as effect on forskolin-stimulated adenylate cyclase activity by cAMP accumulation assay; type: functional, cell-based, CHO-K1
Outline: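 CHO-K1 cells expressing human CB2, grown in serum-supplemented medium with glutamine, Hygromycin B and G418 at 37 °C, 5% CO2. Confluent cells loaded with [3H]adenine for 2 h, then 20 min in PBS with 1 mM IBMX and 3×10^-7 M forskolin ± compound (10^-10–10^-6 M). Stopped with TCA; [3H]cAMP/[3H]ATP separated on Dowex/alumina, scintillation counted, basal subtracted; […], two independent experiments in triplicate.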

T1 sequence (P34972 whole entry): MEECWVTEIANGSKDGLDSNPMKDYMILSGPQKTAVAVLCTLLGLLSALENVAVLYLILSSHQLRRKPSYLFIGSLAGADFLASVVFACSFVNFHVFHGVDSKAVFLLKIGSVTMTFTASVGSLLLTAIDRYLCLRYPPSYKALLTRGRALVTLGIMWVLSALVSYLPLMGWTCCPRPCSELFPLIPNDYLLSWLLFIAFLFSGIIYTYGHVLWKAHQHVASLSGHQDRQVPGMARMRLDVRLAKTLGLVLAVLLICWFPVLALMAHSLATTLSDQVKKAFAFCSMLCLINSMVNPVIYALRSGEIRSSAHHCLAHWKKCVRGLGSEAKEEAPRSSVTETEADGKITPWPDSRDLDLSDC

SMILES: CCCCC1=NN(C(=O)NC(C)(C)c2ccc(F)cc2)CC1c1cccc(F)c1 (stereo unspecified)
- Ki (Cannabinoid receptor 2 [1]): 74 nM
- Ki (Cannabinoid receptor 1 [2]): 44.9 nM
- EC50 (Cannabinoid receptor 1 [3]): 100 nM

SMILES: CCCCCC1=NN(C(=O)c2cccc3ccccc23)CC1c1ccccc1 (stereo unspecified)
- Ki (Cannabinoid receptor 2 [1]): 103 nM
- Ki (Cannabinoid receptor 1 [2]): 164 nM
- EC50 (Cannabinoid receptor 1 [3]): 31.6 nM

SMILES: CCCCCC1=NN(C(=O)Nc2ccccc2C(F)(F)F)CC1c1ccccc1 (stereo unspecified)
- Ki (Cannabinoid receptor 2 [1]): 15 nM
- Ki (Cannabinoid receptor 1 [2]): 70 nM

SMILES: CCCCCN1N=C(C(=O)N[C@H]2C[C@H]3CC[C@]2(C)C3(C)C)CC1c1ccccc1 (stereo partly specified)
- Ki (Cannabinoid receptor 2 [1]): 20.1 nM
- Ki (Cannabinoid receptor 1 [2]): 4.7 nM
- EC50 (Cannabinoid receptor 1 [3]): 5.01 nM
- Kb (Cannabinoid receptor 1 [3]): 7.94 nM

SMILES: CCCCCC1=NN(C(=O)N[C@H]2C[C@H]3CC[C@]2(C)C3(C)C)CC1c1ccccc1 (stereo in doubt; 9)
- Ki (Cannabinoid receptor 2 [1]): 7.4 nM
- Ki (Cannabinoid receptor 1 [2]): 28.5 nM
- EC50 (Cannabinoid receptor 1 [3]): 0.631 nM
- Kb (Cannabinoid receptor 1 [3]): 7.94 nM

SMILES: CCCCCC1=NN(C(=O)NC2CCCCCCC2)CC1c1ccccc1 (stereo unspecified)
- Ki (Cannabinoid receptor 2 [1]): 26.6 nM
- Ki (Cannabinoid receptor 1 [2]): 11.9 nM

SMILES: CCCCC1=NN(C(=O)NC(C)(C)c2ccccc2)CC1c1ccsc1 (stereo unspecified)
- Ki (Cannabinoid receptor 2 [1]): 62 nM
- Ki (Cannabinoid receptor 1 [2]): 19.3 nM
- EC50 (Cannabinoid receptor 1 [3]): 39.8 nM

SMILES: CCCCCC1=NN(C(=O)NC(C)(C)c2ccccc2)CC1c1ccccc1 (stereo unspecified)
- Ki (Cannabinoid receptor 2 [1]): 17.6 nM
- Ki (Cannabinoid receptor 1 [2]): 3.26 nM
- EC50 (Cannabinoid receptor 1 [3]): 3.98 nM

SMILES: CCCCCC1=NN(C(=O)NCc2ccccc2)CC1c1ccccc1 (stereo unspecified)
- Ki (Cannabinoid receptor 2 [1]): 260 nM
- Ki (Cannabinoid receptor 1 [2]): 51 nM
- EC50 (Cannabinoid receptor 1 [3]): 398 nM

SMILES: CCCCCC1=NN(C(=O)NC2CCCCC2)CC1c1ccccc1 (stereo unspecified)
- Ki (Cannabinoid receptor 2 [1]): 79 nM
- Ki (Cannabinoid receptor 1 [2]): 52 nM

SMILES: CCCCCN1N=C(C(=O)N[C@H]2C[C@H]3CC[C@]2(C)C3(C)C)CC1c1ccccc1F (stereo partly specified)
- Ki (Cannabinoid receptor 2 [1]): 9.1 nM
- Ki (Cannabinoid receptor 1 [2]): 6.1 nM
- EC50 (Cannabinoid receptor 1 [3]): 3.98 nM
- Kb (Cannabinoid receptor 1 [3]): 7.94 nM

SMILES: CCCCC1=NN(C(=O)NC(C)(C)c2ccccc2)C(C)(C)C1c1ccccc1 (stereo unspecified)
- Ki (Cannabinoid receptor 2 [1]): 11.9 nM
- Ki (Cannabinoid receptor 1 [2]): 9 nM

SMILES: CCCCCN1N=C(C(=O)NC(C)(C)c2ccc(F)cc2)CC1c1ccccc1 (stereo unspecified)
- Ki (Cannabinoid receptor 2 [1]): 121 nM
- Ki (Cannabinoid receptor 1 [2]): 118 nM
- EC50 (Cannabinoid receptor 1 [3]): 3.98 nM
- Kb (Cannabinoid receptor 1 [3]): 7.94 nM

SMILES: CCCCCC1=NN(C(=O)NC2CCCCCC2)CC1c1ccccc1 (stereo unspecified)
- Ki (Cannabinoid receptor 2 [1]): 19.8 nM
- Ki (Cannabinoid receptor 1 [2]): 15.3 nM

SMILES: CCCCCC1=NN(C(=O)NC2CCCc3ccccc32)CC1c1ccccc1 (stereo unspecified)
- Ki (Cannabinoid receptor 2 [1]): 22.5 nM
- Ki (Cannabinoid receptor 1 [2]): 33.1 nM

SMILES: CCCCC1=NN(C(=O)N[C@H]2C[C@H]3CC[C@]2(C)C3(C)C)C(C)(C)C1c1ccccc1 (stereo partly specified)
- Ki (Cannabinoid receptor 2 [1]): 3.4 nM
- Ki (Cannabinoid receptor 1 [2]): 16.1 nM

SMILES: CCCCCC1=NN(C(=O)Nc2cccc3ccccc23)CC1c1ccccc1 (stereo unspecified)
- Ki (Cannabinoid receptor 2 [1]): 36.6 nM
- Ki (Cannabinoid receptor 1 [2]): 7.4 nM
- EC50 (Cannabinoid receptor 1 [3]): 1580 nM

SMILES: CCCCCC1=NN(C(=O)NC2C3CC4CC(C3)CC2C4)CC1c1ccccc1 (stereo unspecified)
- Ki (Cannabinoid receptor 2 [1]): 6.3 nM
- Ki (Cannabinoid receptor 1 [2]): 6.4 nM
- EC50 (Cannabinoid receptor 1 [3]): 25.1 nM

SMILES: CCCCCC1=NN(C(=O)NC[C@@H]2CC[C@H]3C[C@@H]2C3(C)C)CC1c1ccccc1 (stereo partly specified)
- Ki (Cannabinoid receptor 2 [1]): 13.3 nM
- Ki (Cannabinoid receptor 1 [2]): 15.6 nM
- EC50 (Cannabinoid receptor 1 [3]): 2000 nM

SMILES: CCCCCC1=NN(C(=O)NCC23CC4CC(CC(C4)C2)C3)CC1c1ccccc1 (stereo unspecified)
- Ki (Cannabinoid receptor 1 [2]): 16.1 nM

SMILES: CCCCC1=NN(C(=O)NC(C)(C)c2ccccc2)CC1c1ccccc1 (stereo unspecified)
- Ki (Cannabinoid receptor 2 [1]): 35.6 nM
- Ki (Cannabinoid receptor 1 [2]): 14.2 nM
- EC50 (Cannabinoid receptor 1 [3]): 3.98 nM

SMILES: CCCCCC1=NN(C(=O)NC2C[C@H]3CCC2(C)C3(C)C)CC1c1ccccc1 (single isomer, unassigned)
- Ki (Cannabinoid receptor 2 [1]): 5.3 nM
- Activity (Rattus norvegicus): Active
- EC50 (Cannabinoid receptor 2 [4]): 3.16 nM
- Ki (Cannabinoid receptor 1 [2]): 8.3 nM
- EC50 (Cannabinoid receptor 1 [3]): 3.98 nM
- pA2 (Cannabinoid receptor 1 [3]; cho): 8.1

SMILES: CCCCCC1=NN(C(=O)NC23CC4CC(CC(C4)C2)C3)CC1c1ccccc1 (stereo unspecified)
- Ki (Cannabinoid receptor 2 [1]): 14.9 nM
- Ki (Cannabinoid receptor 1 [2]): 68 nM
- EC50 (Cannabinoid receptor 1 [3]): 398 nM

SMILES: CCCCCN1N=C(C(=O)NC2C3CC4CC(C3)CC2C4)CC1c1ccccc1 (stereo unspecified)
- Ki (Cannabinoid receptor 2 [1]): 7.1 nM
- Ki (Cannabinoid receptor 1 [2]): 9.2 nM
- Kb (Cannabinoid receptor 1 [3]): 7.94 nM

SMILES: CCCCCC1=NN(C(=O)N[C@H]2CC3CC[C@]2(C)C3(C)C)CC1c1ccccc1 (single isomer, unassigned)
- Ki (Cannabinoid receptor 2 [1]): 36 nM
- Ki (Cannabinoid receptor 1 [2]): 46.8 nM
- EC50 (Cannabinoid receptor 1 [3]): 158 nM

SMILES: CCCCCCC(C)(C)c1cc(O)c2c(c1)OC(C)(C)[C@@H]1CCC(=O)C[C@@H]21 [NABILONE]
- Ki (Cannabinoid receptor 2 [1]): 17.6 nM
- Ki (Cannabinoid receptor 1 [2]): 5.1 nM
- EC50 (Cannabinoid receptor 1 [3]): 3.98 nM

SMILES: CCCCCC1=NN(C(=O)NCC2CCCCC2)CC1c1ccccc1 (stereo unspecified)
- Ki (Cannabinoid receptor 2 [1]): 53 nM
- Ki (Cannabinoid receptor 1 [2]): 15.3 nM

SMILES: CCCCC1=NN(C(=O)NC(C)(C)c2ccc(F)cc2)CC1c1ccccc1F (stereo unspecified)
- Ki (Cannabinoid receptor 2 [1]): 89 nM
- Ki (Cannabinoid receptor 1 [2]): 32 nM
- EC50 (Cannabinoid receptor 1 [3]): 126 nM
